As usually defined, the half-life is how long it takes for the measured level to halve. A low value points to fast loss.

Data on 25 molecules can be found in ChEMBL document CHEMBL1124564, “Ester derivatives of 2,6-bis(1-pyrrolidinylmethyl)-4-benzamidophenol as short-acting antiarrhythmic agents. 1” (J Med Chem, 1989).

Data set [1] is described as follows: Distribution coefficient of compound was determined in octanol-water system. The class given is physicochemical.
The species named for data set [2] is Cavia porcellus. The data set can be described thus: Inhibition of acetylstrophantidin induced arrhythmia in guinea pig isolated right atria. The class given is functional. The following applies: read-out: ED50 (the source's name). In outline:
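Isolated atrium in prewarmed 37 °C Krebs on an isometric force transducer, tension about 500 mg, equilibrated 1 h. Arrhythmogen (ethanolic stock) added at 5.0 μg/mL, raised to 7.5 μg/mL after 30 min if no arrhythmia. After 45 min, compound given in incremental doses every 20 min. ED is the cumulative dose restoring sinus rhythm for at least 3 min.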

Data set [3] can be described thus: Biological half-life was evaluated in whole human blood. The class given is ADME, organism-based. An outline of the steps:
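Fresh heparinized blood from male volunteers and compound in saline preincubated separately 5 min at 37 °C, then mixed 1:1 (final 25 μg/mL) and shaken at 37 °C for 0, 1, 2.5, 5.0, 10, 20, 30 and 60 min. Stopped with acetonitrile, proteins spun down, supernatant assayed by HPLC on phenyl column. Half-life is the time to 50% loss of compound.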

For data set [4], the species on record is Canis familiaris. In words: Inhibition of ouabain induced arrhythmia in the dog. The class given is functional, Canis lupus familiaris. In outline: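 Adult male mongrel dogs (10–17 kg) under pentobarbital (30 mg/kg iv), intubated, spontaneous breathing, lead II ECG. Ouabain iv bolus: 40 μg/kg, then 20 μg/kg at 30 min, then 5–10 μg/kg every 15 min until stable ventricular arrhythmia (>95% ectopic complexes) lasted 15 min. Compound infused iv at 0.5 mg/kg per min until sinus rhythm held ≥10 min.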

≈ marks a conversion by molar mass, not a printed value.

With `CC(C)COC(=O)Cc1cc(CN2CCCC2)c(O)c(CN2CCCC2)c1`, the Distribution coefficient in data set [1] was 1.25. Also, the EC50 in data set [2] came out at 5 µg/mL (≈ 13.4 µM). The same molecule yielded a half-life in data set [3] of 8.7 min. The same molecule registered an Active dose in data set [4] of 11.8 mg/kg.
Take `CCCOC(=O)CCCc1cc(CN2CCCC2)c(O)c(CN2CCCC2)c1`: in data set [3], the half-life worked out at 2.1 min.
As for `CC(C)COC(=O)c1cc(CN2CCCC2)c(O)c(CN2CCCC2)c1`, the Distribution coefficient in data set [1] stood at 1.47. Besides, the EC50 in data set [2] was 2.3 µg/mL (≈ 6.38 µM).
As to `CCCCOC(=O)CCCc1cc(CN2CCCC2)c(O)c(CN2CCCC2)c1`, the Distribution coefficient in data set [1] is given as 12.8. Besides, the EC50 in data set [2] came to 0.33 µg/mL (≈ 0.82 µM). The half-life in data set [3] came out at 0.77 min.
In turn, `CC(C)OC(=O)CCc1cc(CN2CCCC2)c(O)c(CN2CCCC2)c1` had a Distribution coefficient in data set [1] of 0.62. The EC50 in data set [2] was found to be 4 µg/mL (≈ 10.7 µM).
In the case of `O=C(O)CCc1cc(CN2CCCC2)c(O)c(CN2CCCC2)c1`, the EC50 in data set [2] is more than 1000 µg/mL.
With `CC(C)COC(=O)CCCc1cc(CN2CCCC2)c(O)c(CN2CCCC2)c1`, the Distribution coefficient in data set [1] was 7.24. Also, the EC50 in data set [2] came to 2 µg/mL (≈ 4.97 µM). In addition, in data set [3], the half-life is 1.96 min.
For the molecule `CCN(CC)CC(=O)Nc1c(C)cccc1C` [LIDOCAINE], the Distribution coefficient in data set [1] came to 19.19. For the same molecule, the EC50 in data set [2] amounted to 6 µg/mL (≈ 25.6 µM). The molecule further gave an Active dose in data set [4] of 10.1 mg/kg.
On to `CCCOC(=O)CCc1cc(CN2CCCC2)c(O)c(CN2CCCC2)c1`, for which the Distribution coefficient in data set [1] amounted to 0.78. Further, the EC50 in data set [2] worked out at 7 µg/mL (≈ 18.7 µM). Also, the half-life in data set [3] stood at 36.1 min. Further, the Active dose in data set [4] stood at 3 mg/kg.
As for `O=C(O)c1cc(CN2CCCC2)c(O)c(CN2CCCC2)c1`, the EC50 in data set [2] is more than 30 µg/mL. The Active dose in data set [4] is more than 60 mg/kg.
In the case of `CC(C)COC(=O)CCc1cc(CN2CCCC2)c(O)c(CN2CCCC2)c1`, in data set [1], the Distribution coefficient is on record as 1.54. In addition, the EC50 in data set [2] stood at 14 µg/mL (≈ 36 µM). The molecule also yielded a half-life in data set [3] of 25.9 min. In addition, the Active dose in data set [4] came out at 5 mg/kg.
`CCOC(=O)/C=C/c1ccc(NC(=O)c2cc(CN3CCCC3)c(O)c(CN3CCCC3)c2)cc1`: the Active dose in data set [4] was determined as 17.5 mg/kg.
`CCCCOC(=O)Cc1cc(CN2CCCC2)c(O)c(CN2CCCC2)c1` came in with a Distribution coefficient in data set [1] of 1.5. The EC50 in data set [2] came to 13.3 µg/mL (≈ 35.5 µM). The molecule also came in with a half-life in data set [3] of 9.5 min. Besides, in data set [4], the Active dose amounted to 7.3 mg/kg.
The molecule `CC(C)OC(=O)Cc1cc(CN2CCCC2)c(O)c(CN2CCCC2)c1` returned a Distribution coefficient in data set [1] of 0.39. In data set [2], the EC50 was found to be 1 µg/mL (≈ 2.77 µM).
For `CCOC(=O)c1ccccc1NC(=O)c1cc(CN2CCCC2)c(O)c(CN2CCCC2)c1`, the Active dose in data set [4] worked out at 1.75 mg/kg.
`CCOC(=O)CCc1ccc(NC(=O)c2cc(CN3CCCC3)c(O)c(CN3CCCC3)c2)cc1`: the Active dose in data set [4] is 10.9 mg/kg.
Molecule `CCOC(=O)Cc1cc(CN2CCCC2)c(O)c(CN2CCCC2)c1` came in with a Distribution coefficient in data set [1] of 0.18. Also, the EC50 in data set [2] is 17.2 µg/mL (≈ 49.6 µM). The Active dose in data set [4] is more than 7.5 mg/kg.
For `O=C(O)Cc1cc(CN2CCCC2)c(O)c(CN2CCCC2)c1`, the EC50 in data set [2] is more than 200 µg/mL.
As to `CCCOC(=O)Cc1cc(CN2CCCC2)c(O)c(CN2CCCC2)c1`, in data set [1], the Distribution coefficient was determined as 0.43. For the same molecule, in data set [2], the EC50 stood at 10.3 µg/mL (≈ 28.6 µM). In addition, the half-life in data set [3] amounted to 18.5 min. This molecule also displayed an Active dose in data set [4] of 8.8 mg/kg.
For the molecule `CCCCOC(=O)CCc1cc(CN2CCCC2)c(O)c(CN2CCCC2)c1`, the Distribution coefficient in data set [1] stood at 2. The EC50 in data set [2] was determined as 2.5 µg/mL (≈ 6.43 µM). The molecule further yielded a half-life in data set [3] of 22.1 min. The Active dose in data set [4] was 11 mg/kg.
`O=C(NCC1CCCCN1)c1cc(OCC(F)(F)F)ccc1OCC(F)(F)F` (configuration not stated) [FLECAINIDE]: the Distribution coefficient in data set [1] was 13.71. Further, in data set [2], the EC50 is 6 µg/mL (≈ 14.5 µM). For the same molecule, the Active dose in data set [4] was found to be 2.3 mg/kg.
The molecule `CCC(C)OC(=O)c1cc(CN2CCCC2)c(O)c(CN2CCCC2)c1` (configuration not stated) showed a Distribution coefficient in data set [1] of 1.12. Besides, the EC50 in data set [2] stood at 6.7 µg/mL (≈ 18.6 µM). In addition, in data set [4], the Active dose is 6.8 mg/kg.
In the case of `CC(C)OC(=O)c1cc(CN2CCCC2)c(O)c(CN2CCCC2)c1`, the Distribution coefficient in data set [1] is given as 0.37. In addition, the EC50 in data set [2] worked out at 11.4 µg/mL (≈ 32.9 µM).
In data set [4], `CCOC(=O)c1ccc(NC(=O)c2cc(CN3CCCC3)c(O)c(CN3CCCC3)c2)cc1` returned an Active dose of 19 mg/kg.
`O=C(Nc1ccccc1)c1cc(CN2CCCC2)c(O)c(CN2CCCC2)c1`: in data set [1], the Distribution coefficient is 0.42. Besides, in data set [2], the EC50 worked out at 11 µg/mL (≈ 29 µM). The Active dose in data set [4] is 2.5 mg/kg.
